Tests used:
Type in all cases: functional
[1] = test system: Mus musculus; assay: (§1) Percent effect profile muscle relaxation at 100 mg/kg by intraperitoneal administration in mouse using Straub-tail (ST) assay; conditions: ip
Method in brief: (§2)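 Mouse morphine-induced Straub tail assay, scoring inhibition of sacro-coccygeus dorsalis contraction. Single ip dose of 100 mg/kg; percent effect reported. Compounds above 50% inhibition were then tested orally.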

[2] = test system: Rattus norvegicus; assay: Percent inhibition for analgesic activity by trypsin-induced hyperalgesia assay at 20 mg/kg by oral administration in rats.
Method in brief: (§3)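 Rat trypsin-induced hyperalgesia (mild analgesia). Percent inhibition at a single oral dose of 20 mg/kg. Each compound tested two or three times; average variation approximately 5%.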

[3] = test system: Rattus norvegicus; assay: Antiinflammatory activity in cells by Carrageenan pleurisy assay by oral administration at 20 mg/kg.
Method in brief: (§4)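 Rat carrageenan pleurisy, 3 h. Single oral dose of 20 mg/kg, with separate read-outs for pleural cell counts and edema as percent inhibition. Each compound tested two or three times; average variation approximately 10%.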

[4] = test system: Rattus norvegicus; assay: Antiinflammatory activity in edema by Carrageenan pleurisy assay by oral administration at 20 mg/kg.; method in brief: as §4
[5] = species on record: Mus musculus; assay: Ratio of rotarod to Straub-tail activity, which indicates the dose exhibiting muscle relaxant activity versus that producing sedation.
Method in brief: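 Ratio of rotorod ED50 (po) to Straub tail ED50 (po), both measured in mice with oral dosing. Indicates separation between the muscle-relaxant dose and the sedating dose.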

[6] = test system: Mus musculus; assay: as §1; conditions: ip; method in brief: as §2; remark: listed apart in the source
[7] = test system: Mus musculus; assay: Effective dose required for muscle relaxation by oral administration in mouse using Straub-tail (ST) assay.
Method in brief: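 Mouse morphine-induced Straub tail assay, scoring inhibition of sacro-coccygeus dorsalis contraction. Dosed ip or po, generally at a minimum of three doses with N = 6 animals per dose group.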

[8] = test system: Mus musculus; assay: Sedation caused by oral administration was estimated using rotarod (RR) assay.
Method in brief: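 Mouse rotorod test for sedation, oral dosing, generally at a minimum of three doses with N = 6 animals per dose group.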

[9] = test system: Rattus norvegicus; assay: Percent inhibition for analgesic activity by trypsin-induced hyperalgesia assay at 20 mg/kg by oral administration in rats; method in brief: as §3
[10] = test system: Rattus norvegicus; assay: Effective dose required for analgesic activity by trypsin-induced hyperalgesia assay at 20 mg/kg by oral administration in rats
Method in brief: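 Rat trypsin-induced hyperalgesia (mild analgesia) with oral dosing. ED50 reported in mg/kg po. Each compound tested two or three times; average variation approximately 5%.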

SMILES | inhibition in vivo at 100 mg/kg [1] | inhibition in vivo at 20 mg/kg [2] | inhibition in vivo at 20 mg/kg [3] | inhibition in vivo at 20 mg/kg [4] | Ratio [5] | inhibition in vivo at 100 mg/kg [6] | ED50 [7] | ED50 [8] | inhibition in vivo at 20 mg/kg [9] | ED50 [10]
CNC(=O)/C=C1\CCc2ccc(Br)cc21 | 0% | 4% | 44% | 53% |  |  |  |  |  | 
NC(=O)/C=C1\CCc2cc(F)ccc21 |  |  | 54% | 42% | >~2 | 100% | 56 mg/kg | > 100 mg/kg |  | 
CCN(C)C(=O)/C=C1\CCc2ccc(F)cc21 | 100% | 77% | 20% | 44% |  |  | 100 mg/kg |  |  | 
O=C(/C=C1\CCc2ccc(F)cc21)NCCO | 50% | 33% | 42% | 78% |  |  |  |  |  | 
O=C(/C=C1\CCc2cc(F)c(F)cc21)NC1CC1 | 50% |  | 30% | 48% |  |  |  |  |  | 
COc1ccc2c(c1)/C(=C/C(N)=O)CC2 |  |  | 1% | 3% |  | 0% |  |  |  | 
O=C(/C=C1\CCc2c1ccc(F)c2F)NC1CC1 |  | 11% | 27% | 27% |  | 100% | 62 mg/kg |  |  | 
O=C(/C=C1\CCc2ccc(F)cc21)N1CCOCC1 | 100% |  | 7% | 31% |  |  | 90 mg/kg |  |  | 
CCNC(=O)/C=C1\CCc2ccc(F)cc21 | 100% | 40% | 45% | 63% | 1.9 |  | 70 mg/kg | 136 mg/kg |  | 
COc1ccc2c(c1)CC/C2=C\C(N)=O | 17% | 13% | 18% | 25% |  |  |  |  |  | 
NC(=O)/C=C1/CCc2ccc(F)cc21 | 100% |  |  |  | 1.4 |  | 64 mg/kg | 92 mg/kg | 24% | 
O=C(/C=C1\CCc2c(Cl)cccc21)NC1CC1 | 100% |  | 28% | 45% | 1.1 |  | 58 mg/kg | 66 mg/kg |  | 
CN(C)C(=O)/C=C1\CCc2c(F)cc(F)cc21 | 100% |  |  |  | 2 |  | 50 mg/kg | 100 mg/kg | 75% | 
NC(=O)/C=C1\CCc2c(Cl)cccc21 | 67% | 29% | 35% | 58% |  |  |  |  |  | 
CNC(=O)/C=C1\CCc2cc(F)cc(F)c21 | 33% |  |  |  |  |  |  |  | 33% | 
CC(C)NC(=O)/C=C1\CCc2c(F)cc(F)cc21 | 100% |  |  |  | 1.9 |  | 50 mg/kg | 76 mg/kg |  | 
CNC(=O)/C=C1\CCc2ccc(F)cc21 |  | 58% | 45% | 38% |  | 50% |  |  |  | 25 mg/kg
O=C(/C=C1\CCc2ccc(Cl)cc21)NC1CC1 | 50% |  |  |  |  |  |  |  |  | 
Cc1cccc2c1/C(=C/C(=O)NC1CC1)CC2 | 17% |  |  |  |  |  |  |  | 24% | 
O=C(/C=C1\CCc2c(F)ccc(F)c21)NC1CC1 | 100% | 2% |  |  | 0.03 |  | 59 mg/kg | 2 mg/kg |  | 
CON(C)C(=O)/C=C1\CCc2ccc(F)cc21 | 17% |  | 6% | 14% |  |  |  |  |  | 
NC(=O)/C=C1\CCc2c(F)cccc21 |  | 68% | 40% | 34% |  | 63% | > 100 mg/kg |  |  | 13 mg/kg
NC(=O)/C=C1\CCc2c(F)ccc(F)c21 | 100% | 83% | 67% | 67% | 1.6 |  | 56 mg/kg | 89 mg/kg |  | 8 mg/kg
CC(C)NC(=O)/C=C1\CCc2ccc(F)cc21 | 100% | 83% | 45% | 71% |  |  | 96 mg/kg | > 100 mg/kg |  | 9 mg/kg

Source: ChEMBL document CHEMBL1144887, “Indanylidenes. 1. Design and synthesis of (E)-2-(4,6-difluoro-1-indanylidene)acetamide, a potent, centrally acting muscle relaxant with antiinflammatory and analgesic activity” (J Med Chem, 2003)
